# According to ChEMBL document CHEMBL1137074, “Novel N-arylpyrazolo[3,2-c]-based ligands for the glucocorticoid receptor: receptor binding and in vivo activity” (J Med Chem, 2004):
# How the values were obtained:
# Glucocorticoid receptor [1] = target: T1, Glucocorticoid receptor (Homo sapiens, UniProt P04150); test: Ability to induce human IL-6 assay in A549 lung carcinoma cell line.; assay type: functional, cell-based
# T1 sequence (P04150 whole entry): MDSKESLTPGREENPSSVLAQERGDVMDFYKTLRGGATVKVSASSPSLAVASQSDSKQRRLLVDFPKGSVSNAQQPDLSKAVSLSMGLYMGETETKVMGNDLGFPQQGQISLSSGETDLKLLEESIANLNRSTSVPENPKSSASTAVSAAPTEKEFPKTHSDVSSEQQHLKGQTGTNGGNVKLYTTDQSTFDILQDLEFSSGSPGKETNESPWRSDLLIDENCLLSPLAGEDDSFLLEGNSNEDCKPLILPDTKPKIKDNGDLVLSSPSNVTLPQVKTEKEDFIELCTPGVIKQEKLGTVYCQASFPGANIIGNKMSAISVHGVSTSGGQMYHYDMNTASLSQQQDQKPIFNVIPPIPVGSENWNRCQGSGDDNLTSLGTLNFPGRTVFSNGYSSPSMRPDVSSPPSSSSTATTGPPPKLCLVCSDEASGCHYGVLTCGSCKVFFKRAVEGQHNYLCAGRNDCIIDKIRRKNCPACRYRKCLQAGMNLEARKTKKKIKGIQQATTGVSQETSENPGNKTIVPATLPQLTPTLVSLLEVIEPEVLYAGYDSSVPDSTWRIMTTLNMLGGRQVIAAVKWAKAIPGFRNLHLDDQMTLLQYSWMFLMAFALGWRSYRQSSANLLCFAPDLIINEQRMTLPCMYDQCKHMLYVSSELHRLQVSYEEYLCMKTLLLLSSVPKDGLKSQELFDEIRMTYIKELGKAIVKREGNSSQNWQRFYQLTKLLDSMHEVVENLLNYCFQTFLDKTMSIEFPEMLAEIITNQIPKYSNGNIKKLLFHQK
# Androgen receptor = target: T2, Androgen receptor (Homo sapiens, UniProt P10275); test: Binding affinity for human androgen receptor
# T2 sequence (P10275 whole entry): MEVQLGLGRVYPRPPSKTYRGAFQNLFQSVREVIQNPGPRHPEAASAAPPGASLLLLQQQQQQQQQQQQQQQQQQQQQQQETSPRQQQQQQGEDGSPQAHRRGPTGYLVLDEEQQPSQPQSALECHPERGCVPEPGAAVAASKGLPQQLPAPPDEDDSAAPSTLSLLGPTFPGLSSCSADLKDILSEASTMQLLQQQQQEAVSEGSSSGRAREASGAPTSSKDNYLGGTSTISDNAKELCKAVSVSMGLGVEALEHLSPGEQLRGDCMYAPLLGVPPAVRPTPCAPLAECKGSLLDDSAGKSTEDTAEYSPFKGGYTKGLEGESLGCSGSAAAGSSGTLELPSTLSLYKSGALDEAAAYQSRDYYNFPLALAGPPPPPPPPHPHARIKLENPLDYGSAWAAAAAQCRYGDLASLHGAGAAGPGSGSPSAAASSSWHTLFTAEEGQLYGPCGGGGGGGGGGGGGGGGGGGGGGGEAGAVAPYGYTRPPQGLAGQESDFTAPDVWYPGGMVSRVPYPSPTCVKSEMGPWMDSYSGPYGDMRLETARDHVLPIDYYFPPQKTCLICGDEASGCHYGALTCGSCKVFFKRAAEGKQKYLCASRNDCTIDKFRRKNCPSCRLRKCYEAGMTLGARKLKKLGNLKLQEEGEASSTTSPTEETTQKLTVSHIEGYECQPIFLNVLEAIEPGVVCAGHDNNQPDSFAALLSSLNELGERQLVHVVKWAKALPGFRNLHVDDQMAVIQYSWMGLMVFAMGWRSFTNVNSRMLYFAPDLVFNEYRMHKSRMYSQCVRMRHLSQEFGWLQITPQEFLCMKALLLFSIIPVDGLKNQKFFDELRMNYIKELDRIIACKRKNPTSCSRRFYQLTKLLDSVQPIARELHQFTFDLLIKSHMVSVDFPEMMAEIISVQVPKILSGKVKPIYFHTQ
# Estrogen receptor = target: T3, Estrogen receptor (Homo sapiens, UniProt P03372); test: Binding affinity for human Estrogen receptor alpha
# T3 sequence (P03372 whole entry): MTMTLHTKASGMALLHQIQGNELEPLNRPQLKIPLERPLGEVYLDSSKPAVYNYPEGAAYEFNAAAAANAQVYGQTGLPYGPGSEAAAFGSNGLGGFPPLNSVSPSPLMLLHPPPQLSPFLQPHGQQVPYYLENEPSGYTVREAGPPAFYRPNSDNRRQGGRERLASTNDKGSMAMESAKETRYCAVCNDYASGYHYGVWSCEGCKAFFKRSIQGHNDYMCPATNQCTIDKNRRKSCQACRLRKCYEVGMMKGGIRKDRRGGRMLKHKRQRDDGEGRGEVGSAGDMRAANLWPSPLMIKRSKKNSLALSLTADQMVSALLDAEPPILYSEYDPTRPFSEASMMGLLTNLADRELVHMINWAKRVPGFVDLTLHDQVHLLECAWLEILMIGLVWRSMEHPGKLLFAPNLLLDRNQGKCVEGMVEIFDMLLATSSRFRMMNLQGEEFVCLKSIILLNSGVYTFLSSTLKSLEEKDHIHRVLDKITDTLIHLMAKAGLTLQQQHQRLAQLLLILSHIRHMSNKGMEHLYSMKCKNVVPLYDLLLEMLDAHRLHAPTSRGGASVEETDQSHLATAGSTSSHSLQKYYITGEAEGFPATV
# Glucocorticoid receptor [2] = target: T1, Glucocorticoid receptor; test: Binding affinity for human glucocorticoid receptor
# Glucocorticoid receptor [3] = target: T1, Glucocorticoid receptor; test: Compound was tested for inhibitory activity towards human glucocorticoid receptor
# Glucocorticoid receptor [4] = target: T1, Glucocorticoid receptor; test: Ability to induce human glutamine synthetase in skeletal muscle cells; assay type: cell-based
# Mus musculus = test: Ability to induce mouse macrophage IL-6 assay in peritoneal exudate cells harvested by […] from C57BI/6 mice.; assay type: functional, cell-based
# Method in brief: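 Thioglycolate-elicited peritoneal exudate cells from C57Bl/6 mice, harvested day 3 in PBS/heparin, washed and resuspended at 5.6×10^5 cells/mL in RPMI 1640 with 10% heat-inactivated FCS. Compound (typically 3 μM final) preincubated 1 h at 37 °C, 5% CO2, then LPS or TNF added, 24 h. Supernatant IL-6 read; duplicate wells, three experiments.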
# Progesterone receptor = target: T4, Progesterone receptor (Homo sapiens, UniProt P06401); test: Binding affinity towards human progesterone receptor
# T4 sequence (P06401 whole entry): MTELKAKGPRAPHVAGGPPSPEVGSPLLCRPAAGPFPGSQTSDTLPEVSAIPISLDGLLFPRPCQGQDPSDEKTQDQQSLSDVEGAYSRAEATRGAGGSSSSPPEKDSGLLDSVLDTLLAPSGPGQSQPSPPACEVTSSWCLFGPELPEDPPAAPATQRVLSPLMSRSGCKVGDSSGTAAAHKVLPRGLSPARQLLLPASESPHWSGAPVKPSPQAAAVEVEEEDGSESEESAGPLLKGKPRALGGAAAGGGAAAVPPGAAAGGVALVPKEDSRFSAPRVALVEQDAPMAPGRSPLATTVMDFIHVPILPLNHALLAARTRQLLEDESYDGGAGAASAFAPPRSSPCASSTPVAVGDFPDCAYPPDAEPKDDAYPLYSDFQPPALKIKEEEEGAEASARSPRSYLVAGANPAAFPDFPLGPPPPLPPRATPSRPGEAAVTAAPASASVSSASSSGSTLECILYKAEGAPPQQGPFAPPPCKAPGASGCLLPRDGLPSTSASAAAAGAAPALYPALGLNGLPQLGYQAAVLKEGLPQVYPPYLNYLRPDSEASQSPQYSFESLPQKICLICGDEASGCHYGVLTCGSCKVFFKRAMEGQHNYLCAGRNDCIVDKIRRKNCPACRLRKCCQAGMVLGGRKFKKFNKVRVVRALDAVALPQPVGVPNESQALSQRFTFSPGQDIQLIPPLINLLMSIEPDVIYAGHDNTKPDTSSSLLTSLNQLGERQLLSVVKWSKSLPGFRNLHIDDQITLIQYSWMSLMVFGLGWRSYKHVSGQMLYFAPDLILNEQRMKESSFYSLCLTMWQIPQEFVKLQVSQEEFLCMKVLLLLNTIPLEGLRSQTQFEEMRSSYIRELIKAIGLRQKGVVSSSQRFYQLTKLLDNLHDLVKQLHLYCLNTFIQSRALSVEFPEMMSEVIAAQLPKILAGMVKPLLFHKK
# Method in brief: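 Receptor homogenates from frozen cell pellets in ice-cold KPO4 buffer (10 mM KPO4, 20 mM molybdate, 1 mM EDTA, 5 mM DTT, protease inhibitors), spun 35 000g 1 h at 4 °C. MR: recombinant baculovirus-expressed rat receptor, 2 nM [3H]aldosterone; PR: T-47D cell protein, 5 nM [3H]progesterone.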
# Glucocorticoid receptor [5] = target: T1, Glucocorticoid receptor; test: Glucocorticoid induced transactivation of human tyrosine amino transferase in HepG2 cells; assay type: functional, cell-based
# [6] = target: Mineralocorticoid receptor (Rattus norvegicus) (UniProt P22199); test: Binding affinity for rat mineralocorticoid receptor
# Chain of Mineralocorticoid receptor (Rattus norvegicus) (P22199 whole entry, looked up): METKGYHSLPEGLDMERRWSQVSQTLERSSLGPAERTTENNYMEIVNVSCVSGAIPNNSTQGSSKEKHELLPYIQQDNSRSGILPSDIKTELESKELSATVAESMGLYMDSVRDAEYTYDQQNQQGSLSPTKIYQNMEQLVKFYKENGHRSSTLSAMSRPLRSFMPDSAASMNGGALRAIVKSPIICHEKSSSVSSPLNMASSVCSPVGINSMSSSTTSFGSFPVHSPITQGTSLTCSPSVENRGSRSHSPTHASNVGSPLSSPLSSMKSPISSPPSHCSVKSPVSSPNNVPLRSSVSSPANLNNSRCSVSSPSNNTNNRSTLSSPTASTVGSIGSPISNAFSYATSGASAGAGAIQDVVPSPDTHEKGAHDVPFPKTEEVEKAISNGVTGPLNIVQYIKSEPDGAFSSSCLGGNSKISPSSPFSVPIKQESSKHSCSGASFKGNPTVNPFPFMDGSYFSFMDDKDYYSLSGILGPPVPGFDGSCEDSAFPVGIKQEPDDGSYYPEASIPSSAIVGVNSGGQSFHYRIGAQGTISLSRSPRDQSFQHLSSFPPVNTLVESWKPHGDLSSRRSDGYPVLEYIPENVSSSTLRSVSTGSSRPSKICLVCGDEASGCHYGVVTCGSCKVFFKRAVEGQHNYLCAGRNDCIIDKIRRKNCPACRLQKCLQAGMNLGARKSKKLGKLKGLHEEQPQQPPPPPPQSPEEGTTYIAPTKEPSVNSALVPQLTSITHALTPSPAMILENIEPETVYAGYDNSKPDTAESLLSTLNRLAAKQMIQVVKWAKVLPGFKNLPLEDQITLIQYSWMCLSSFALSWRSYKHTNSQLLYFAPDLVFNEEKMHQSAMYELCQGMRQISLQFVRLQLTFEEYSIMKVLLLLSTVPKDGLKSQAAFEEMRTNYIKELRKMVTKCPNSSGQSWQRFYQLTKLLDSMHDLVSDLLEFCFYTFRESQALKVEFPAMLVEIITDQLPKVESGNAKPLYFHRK
Structure (SMILES),EC50 (Glucocorticoid receptor [1]) [nM],IC50 (Androgen receptor) [nM],IC50 (Estrogen receptor) [nM],IC50 (Glucocorticoid receptor [2]) [nM],IC50 (Glucocorticoid receptor [3]) [nM],EC50 (Glucocorticoid receptor [4]) [nM],EC50 (Mus musculus) [nM],IC50 (Progesterone receptor) [nM],EC50 (Glucocorticoid receptor [5]) [nM],IC50 [6] [nM]
C[C@]12Cc3cnn(-c4ccc(F)cc4)c3C=C1CCC[C@@H]2[C@](C)(O)c1ccc(F)cc1,2.2,> 5000,> 1000,2.5,2.5,130,1.4,> 1000,57.2,> 5000
C=CCC[C@H](O)[C@H]1CCCC2=Cc3c(cnn3-c3ccc(F)cc3)C[C@@]21C,4.4,> 5000,> 1000,4.2,1.1,–,5.7,> 1000,256,> 5000
